Data as given in ChEMBL document CHEMBL4041513, “In silico identification, design and synthesis of novel piperazine-based antiviral agents targeting the hepatitis C virus helicase” (Eur J Med Chem, 2017).
pEC50, pIC50: −log10 of the molar value.

How the values were obtained:
Hepatitis C virus = assay: Antiviral activity against HCV genotype 1b infected in human HuH5.2 cells with persistent I389luc-ubi-neo/NS3-3'/5.1 replicon after 72 hrs by luciferase reporter gene assay; type: functional, cell-based, Hepacivirus hominis; conditions: Huh-5-2, 72 h
Procedure, shortened: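 Huh 5-2 cells carrying the genotype 1b I389luc-ubi-neo/NS3-3'/5.1 replicon were seeded at 6 500 cells/well in Geneticin-free DMEM/10% FCS and left overnight. Compounds from DMSO stocks were added in a four-step 1-to-5 series for the first screen or an eight-step 1-to-2 series for dose-response curves, then 72 h at 37 °C. Luciferase luminescence after lysis, as % of untreated controls, gave EC50; mean of ≥2 experiments.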

[1] = Cytotoxicity against human HuH5.2 cells assessed as reduction in cell viability after 72 hrs by MTS assay; type: cell-based, Huh-5-2
Procedure, shortened: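 Huh 5-2 cells carrying the genotype 1b I389luc-ubi-neo/NS3-3'/5.1 replicon were seeded at 6 500 cells/well in medium without Geneticin one day ahead. Compounds (DMSO stock) were added as 1:5 four-step or 1:2 eight-step dilutions for 72 h at 37 °C.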

[2] = Selectivity index, ratio of CC50 for human HuH5.2 cells to EC50 for HCV genotype 1b infected in human HuH5.2 cells with persistent I389luc-ubi-neo/NS3-3'/5.1 replicon
[3] = Inhibition of HCV NS3 helicase DNA unwinding activity using fluorescent DNA substrate by molecular beacon assay; design: species or system Hepacivirus hominis
Procedure, shortened: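 Molecular beacon unwinding reaction: 25 mM MOPS pH 6.5, 1.25 mM MgCl2, 5% DMSO, 5 µg/ml BSA, 0.01% Tween20, 0.05 mM DTT, 5 nM fluorescent DNA substrate, 12.5 nM NS3h, 1 mM ATP. Duplicate two-fold dilutions spanned 1 mM to 0.78 µM. Data normalised to no-inhibitor and no-enzyme controls; IC50 from variable-slope Hill fit.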

SMILES | pEC50 (Hepatitis C virus) | CC50 at 72 h [1] | Ratio CC50/EC50 [2] | pIC50 [3] | EC90 (Hepatitis C virus)
COc1ccc(OC)c(S(=O)(=O)NCCN2CCN(CCNS(=O)(=O)c3cc(OC)ccc3OC)CC2)c1 | < 4.06 | > 87.3 µM |  |  | 
CC(C)(C)c1ccc(S(=O)(=O)NCCCN2CCN(CCCNS(=O)(=O)c3ccccc3)CC2)cc1 | 5.43 | 20.5 µM | 5.5 |  | 
O=C(O)C1=CC(=C(c2ccc(O)c(C(=O)O)c2)c2ccc(O)c(C(=O)O)c2)C=CC1=O [AURINTRICARBOXYLIC ACID] |  |  |  | 6.52 | 
O=C1N/C(=N/N=C/c2ccccc2O)SC1Cc1ccc(Br)cc1 (stereo not given) | 4.98 | 15.7 µM | 1.5 |  | 
O=S(=O)(NCCCN1CCN(CCNS(=O)(=O)c2ccc(Cl)cc2)CC1)c1ccc(Cl)cc1 | 5.18 | 32.3 µM | 4.9 |  | 
Cc1ccc(S(=O)(=O)NCCN2CCN(CCNS(=O)(=O)c3ccc(C)cc3)CC2)cc1 | < 3.98 | > 104 µM |  |  | > 104 µM
O=S(=O)(NCCCN1CCN(CCCNS(=O)(=O)c2ccc(Cl)cc2)CC1)c1ccccc1 | 4.70 | 81.5 µM | 4.1 |  | > 64 µM
COc1ccc(S(=O)(=O)NCCN2CCN(CCNS(=O)(=O)c3ccc(OC)cc3)CC2)cc1 | < 4.01 | > 97.5 µM |  |  | > 97.5 µM
COc1ccc(S(=O)(=O)NCCC(=O)N2CCN(C(=O)CCNS(=O)(=O)c3ccc(OC)c(OC)c3)CC2)cc1OC | < 3.80 | > 159 µM |  |  | > 159 µM
O=S(=O)(NCCNc1ccc(NCCNS(=O)(=O)c2ccc(Cl)cc2)cc1)c1ccc(Cl)cc1 | 4.92 | 22 µM | 1.8 |  | 
O=S(=O)(NCCCN1CCN(CCCNS(=O)(=O)c2cccs2)CC1)c1cccs1 | 4.21 | > 203 µM | >3.3 |  | 156 µM
Cc1ccc(S(=O)(=O)NCCCN2CCN(CCCNS(=O)(=O)c3ccccc3)CC2)cc1 | 4.58 | 138 µM | 5.3 |  | 
O=C(CCNS(=O)(=O)c1ccc2ccccc2c1)N1CCN(C(=O)CCNS(=O)(=O)c2ccc3ccccc3c2)CC1 | 4.92 | 40.8 µM | 3.4 |  | 
O=C(O)c1ccc(S(=O)(=O)NCCCN2CCN(CCCNS(=O)(=O)c3ccc(C(=O)O)cc3)CC2)cc1 | < 3.75 | > 176 µM |  | < 3.00 | 
O=C(CCNS(=O)(=O)c1ccccc1)N1CCN(CCCNS(=O)(=O)c2ccccc2)CC1 | < 3.69 | > 202 µM |  |  | > 202 µM
CCC[C@H](NC(=O)[C@@H]1[C@H]2CCC[C@H]2CN1C(=O)[C@@H](NC(=O)[C@@H](NC(=O)c1cnccn1)C1CCCCC1)C(C)(C)C)C(=O)C(=O)NC1CC1 |  |  | 58.8 |  | 
Cc1ccc2nc(N3C(=O)C(O)=C(C(=O)c4cc5ccccc5o4)C3c3cccc(Oc4ccccc4)c3)sc2c1 (stereo not given) | 4.38 | > 89.5 µM | >2.1 |  | > 89.5 µM
O=S(=O)(NCCCN1CCN(CCCNS(=O)(=O)c2ccc(-c3ccccc3)cc2)CC1)c1ccc(Cl)cc1 | 5.67 | 4.43 µM | 2.1 |  | 
O=c1nc2n(-c3cccc(Br)c3)c3ccccc3cc-2c(=O)[nH]1 | 4.09 | > 136 µM | >1.6 |  | 
O=S(=O)(NCCCN1CCN(CCCNS(=O)(=O)c2ccc(C(F)(F)F)cc2)CC1)c1ccc(Cl)cc1 | 5.00 | 63.7 µM | 6.3 |  | 33.5 µM
Cc1ccc2nc(-c3ccc4nc(-c5ccc(N)cc5)sc4c3)sc2c1S(=O)(=O)O |  |  |  | 5.00 | 
Cc1ccc2nc(N3C(=O)C(O)=C(C(=O)c4cc5ccccc5o4)C3c3cccc(O)c3)sc2c1 (stereo not given) | 4.45 | > 104 µM | >2.8 |  | 
O=S(=O)(NCCN1CCN(CCNS(=O)(=O)c2ccccc2)CC1)c1ccccc1 | < 3.96 | > 110 µM |  |  | 
COc1ccc(S(=O)(=O)NCCCN2CCN(CCCNS(=O)(=O)c3ccc(OC)cc3)CC2)cc1 | < 4.03 | > 92.5 µM |  |  | > 92.5 µM
Cc1ccc(S(=O)(=O)NCCCN2CCN(C(=O)CCNS(=O)(=O)c3ccc(C)cc3)CC2)cc1 | 4.19 | > 191 µM | >3 |  | 173 µM
O=S(=O)(NCCCN1CCN(CCCNS(=O)(=O)c2cccc3ccccc23)CC1)c1cccc2ccccc12 | < 3.76 | > 172 µM |  | < 3.00 | > 172 µM
COc1ccc(-c2ccc(/C=N/NC(=O)COc3cc(C)ccc3C)o2)cc1Cl | 4.58 | > 121 µM | >4.5 |  | > 121 µM

SMILES | pEC50 (Hepatitis C virus) | CC50 at 72 h [1] | Ratio CC50/EC50 [2] | pIC50 [3] | EC90 (Hepatitis C virus)
COc1ccc(C(=O)C2=C(O)C(=O)N(c3cnoc3C)C2c2ccc(C(C)(C)C)cc2)cc1OC (stereo not given) | 4.24 | > 105 µM | >1.8 |  | 
Cc1ccc(S(=O)(=O)NCCCN2CCN(CCCNS(=O)(=O)c3ccc(C(C)(C)C)cc3)CC2)cc1 | 5.46 | 14.6 µM | 4.2 |  | 9.44 µM
O=[N+]([O-])c1ccc(S(=O)(=O)NCCN2CCN(CCNS(=O)(=O)c3ccc([N+](=O)[O-])cc3)CC2)cc1 | 4.76 | > 184 µM | >10.6 |  | 
O=[N+]([O-])c1ccc(S(=O)(=O)NCCCN2CCN(CCCNS(=O)(=O)c3ccc([N+](=O)[O-])cc3)CC2)cc1 | 4.74 | 77.4 µM | 4.4 |  | 61.1 µM
O=S(=O)(NCCCN1CCN(CCCNS(=O)(=O)c2cccc(Cl)c2)CC1)c1cccc(Cl)c1 | 4.11 | > 182 µM | >2.4 |  | 173 µM
COc1ccc(S(=O)(=O)NCCN2CCN(CCNS(=O)(=O)c3ccc(OC)c(OC)c3)CC2)cc1OC | 4.07 | > 87.3 µM | >1 |  | > 87.3 µM
Cc1ccc(C(=O)C2=C(O)C(=O)N(Cc3ccco3)C2c2cccc(Cl)c2)o1 (stereo not given) | 4.51 | > 126 µM | >4.1 |  | 
COc1ccc(S(=O)(=O)NCCC(=O)N2CCN(C(=O)CCNS(=O)(=O)c3ccc(OC)cc3)CC2)cc1 |  | > 87.9 µM |  |  | 
Cc1ccc(S(=O)(=O)NCCCN2CCN(CCCNS(=O)(=O)c3ccc(Cl)cc3)CC2)cc1 | 5.00 | 48.8 µM | 4.9 |  | 36 µM
CC(CC(=O)O)CC(=O)Nc1cccnc1 (stereo not given) | < 3.65 | > 225 µM |  |  | > 225 µM
O=S(=O)(NCCCN1CCN(CCCNS(=O)(=O)c2ccc(C(F)(F)F)cc2)CC1)c1ccccc1 | 4.92 | 70.8 µM | 5.8 |  | 
O=S(=O)(NCCCN1CCN(CCCNS(=O)(=O)c2ccccc2)CC1)c1ccccc1 | 4.23 | > 104 µM | >1.8 |  | 
Cc1ccc(S(=O)(=O)NCCCN2CCN(CCCNS(=O)(=O)c3ccc(-c4ccccc4)cc3)CC2)cc1 | 5.70 | 6.55 µM | 3.3 |  | 
COc1ccc(OC)c(S(=O)(=O)NCCCN2CCN(CCCNS(=O)(=O)c3cc(OC)ccc3OC)CC2)c1 | < 4.08 | > 83.2 µM |  |  | > 83.2 µM
O=C1NC(=O)/C(=C\c2ccc(-c3ccc(Cl)cc3Cl)o2)S1 | 4.88 | 33.4 µM | 2.5 |  | 
O=S(=O)(NCCCN1CCCCC1)c1ccc(Cl)cc1 | 4.21 | 145 µM | 2.3 |  | 
O=C(NCCCN1CCN(CCCNC(=O)c2ccc(Cl)cc2)CC1)c1ccc(Cl)cc1 | < 3.68 | > 209 µM |  |  | > 209 µM
CC(C)(C)c1ccc(C(=O)Oc2ccc3c(-c4ccccc4C(=O)O)c4ccc(=O)cc-4oc3c2)cc1 | < 3.99 | > 102 µM |  |  | > 102 µM
CC(=O)c1ccc(NC(=O)CSc2nnc(NC(=O)CCc3ccccc3)s2)cc1 | < 3.95 | > 113 µM |  |  | > 113 µM
Cc1ccc(S(=O)(=O)NCCCN2CCN(CCCNS(=O)(=O)c3ccc(C)cc3)CC2)cc1 | 4.72 | > 197 µM | >10.3 |  | 
O=S(=O)(NCCCN1CCN(CCCNS(=O)(=O)c2cccnc2)CC1)c1cccnc1 | < 3.68 | > 207 µM |  |  | > 207 µM
COc1ccc(OC)c(S(=O)(=O)NCCC(=O)N2CCN(C(=O)CCNS(=O)(=O)c3cc(OC)ccc3OC)CC2)c1 | < 4.10 | > 79.5 µM |  |  | 
O=S(=O)(NCCCN1CCN(CCCNS(=O)(=O)c2ccccc2Cl)CC1)c1ccccc1Cl |  | > 182 µM |  |  | 
O=S(=O)(NCCCN1CCN(CCNS(=O)(=O)c2ccccc2)CC1)c1ccccc1 | 4.16 | > 214 µM | >3.1 |  | 212 µM
COc1ccc(S(=O)(=O)NCCCN2CCN(CCCNS(=O)(=O)c3ccc(OC)c(OC)c3)CC2)cc1OC | 4.09 | > 166 µM | >2 |  | > 166 µM
CC(C)Oc1ccc(/C=N/N=C2/NC(=O)C(CC(=O)O)S2)cc1 (stereo not given) | 3.90 | > 149 µM | >1.1 |  | 
